The source made the active and inactive calls. No cut-off for these calls is given here.
Tests used:
Type in all cases: cell-based
[1] = biological target: Nuclear receptor subfamily 4 group A member 2 (Homo sapiens) (UniProt P43354); experiment: Modulation of full length human Nurr1 expressed in PC12 cells co-transfected with luciferase reporter plasmid harboring NBRE response element assessed as decrease in luciferase activity at 1.95 to 125 uM incubated for 18 hrs by luciferase reporter gene assay; settings: PC-12, filed as modulator, dose 1.95-125 µM
Outline: (§1)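 Here PC12 cells (FK-12 medium, 15% horse serum, 2.5% FBS, 37°C, 5% CO2) received full-length Nurr1 (2 μg) without RXRα, plus 3xNBRE- or 3xNurRE-luciferase reporter (6 μg), for 18 h. Cells were replated at 10,000/well for 4 h, then treated with ligand or vehicle in quadruplicate for 18 h. Luciferase luminescence was normalized to vehicle-treated cells. Results are mean ± s.e.m. (n=4) from 2 independent experiments, with one-way ANOVA against vehicle.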

[2] = biological target: Nuclear receptor subfamily 4 group A member 2 (Homo sapiens) (UniProt P43354); experiment: Modulation of full length human Nurr1 expressed in HEK293T cells co-transfected with RXRalpha and luciferase reporter plasmid harboring NBRE response element assessed as decrease in luciferase activity at 1.95 to 125 uM incubated for 18 hrs by luciferase reporter gene assay; settings: filed as modulator, dose 1.95-125 µM
Outline: (§2)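 Full-length Nurr1 plasmid, alone (2 μg) or 1 μg plus full-length RXRα (1 μg), cotransfected with 3xNBRE- or 3xNurRE-luciferase reporter (6 μg) using Lipofectamine 2000, 18 h. Cells replated at 10,000/well for 4 h. Four ligand concentrations, or vehicle (water, ethanol or DMSO), added in quadruplicate for 18 h. Luciferase read. Fold change vs vehicle, mean ± s.e.m., one-way ANOVA vs vehicle.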

[3] = biological target: Nuclear receptor subfamily 4 group A member 2 (Homo sapiens) (UniProt P43354); experiment: Modulation of full length human Nurr1 expressed in HEK293T cells co-transfected with luciferase reporter plasmid harboring NBRE response element assessed as decrease in luciferase activity at 1.95 to 125 uM incubated for 18 hrs by luciferase reporter gene assay; settings: filed as modulator, dose 1.95-125 µM; outline: as §2
[4] = biological target: Nuclear receptor subfamily 4 group A member 2 (Homo sapiens) (UniProt P43354); experiment: Modulation of full length human Nurr1 expressed in PC12 cells co-transfected with RXRalpha and luciferase reporter plasmid harboring NBRE response element assessed as decrease in luciferase activity at 1.95 to 125 uM incubated for 18 hrs by luciferase reporter gene assay; settings: PC-12, filed as modulator, dose 1.95-125 µM; outline: as §2
[5] = biological target: Nuclear receptor subfamily 4immunitygroup A member 1 (Homo sapiens) (UniProt P22736); experiment: Modulation of full length human Nur77 expressed in HEK293 cells co-transfected with luciferase reporter plasmid harboring NBRE response element assessed as increase in luciferase activity incubated for 18 hrs by luciferase reporter gene assay; settings: filed as modulator
Outline: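 Cells seeded at 1.5 million per 10-cm dish. Next day they were transfected (Lipofectamine 2000) with full-length Nur77 or NOR-1 expression plasmid, either alone (2 μg) or 1 μg plus full-length RXRα (1 μg), and 3xNBRE- or 3xNurRE-luciferase reporter (6 μg), 18 h. Cells replated at 10,000/well, 4 h, then ligand dose response added in quadruplicate for 18 h. Luciferase luminescence read.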

[6] = tested on: SKNBE2; experiment: Modulation of Gal4-fused VP16 expressed in SKNBE(2) cells co-transfected with UAS repoter gene assessed as increase in luciferase activity upto 15 uM incubated for 18 hrs by luciferase reporter gene assay; settings: Human alphaherpesvirus 2, filed as modulator, dose microM <=15, time 18.0 hrs
Outline: (§3)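 Cells in 10-cm dishes were transfected with Gal4-VP16 expression plasmid (2 μg) plus 5xUAS-luciferase reporter (2 μg) for 18 h. They were replated at 10,000 cells/well for 4 h, then given ligand or vehicle (water, ethanol or DMSO) in quadruplicate for 18 h. Luciferase was read with Britelite Plus. Fold change is versus vehicle-treated cells, with one-way ANOVA versus vehicle.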

[7] = tested on: SK-N-BE(2); experiment: Cytotoxicity against human SKNBE2 cells assessed as reduction in cell viability at 125 uM incubated for 18 hrs by Cell Titer Glo assay
Outline: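 Cells seeded at 1.5 million per 10-cm dish. Next day they were replated at 10,000 cells/well and rested 4 h. Ligand or vehicle (water, ethanol or DMSO, by ligand) was added in dose-response format in quadruplicate. After 18 h, viability was read by CellTiter-Glo luminescence. Data are mean ± s.e.m., generally representative of 2 independent experiments. One-way ANOVA versus vehicle.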

[8] = biological target: Nuclear receptor subfamily 4 group A member 3 (Homo sapiens) (UniProt Q92570); experiment: Modulation of full length human NOR1 expressed in HEK293 cells co-transfected with luciferase reporter plasmid harboring NBRE response element assessed as increase in luciferase activity incubated for 18 hrs by luciferase reporter gene assay; settings: filed as modulator
Outline: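 Full-length NOR-1 plasmid was transfected via Lipofectamine 2000, either alone (2 μg) or at 1 μg with full-length RXRα (1 μg). It was paired with a 3xNBRE or 3xNurRE luciferase reporter (6 μg), 8 μg total DNA, for 18 h. Cells were replated at 10,000/well for 4 h, then given a full ligand dose response or vehicle in quadruplicate for 18 h. Luciferase was read; no EC50/IC50 was fitted.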

[9] = biological target: Nuclear receptor subfamily 4 group A member 2 (Homo sapiens) (UniProt P43354); experiment: Modulation of full length human Nurr1 expressed in HEK293T cells co-transfected with luciferase reporter plasmid harboring NurRE response element assessed as decrease in luciferase activity at 1.95 to 125 uM incubated for 18 hrs by luciferase reporter gene assay; settings: filed as modulator, dose 1.95-125 µM; outline: as §2
[10] = biological target: Nuclear receptor subfamily 4 group A member 2 (Homo sapiens) (UniProt P43354); experiment: Modulation of full length human Nurr1 expressed in PC12 cells co-transfected with luciferase reporter plasmid harboring NurRE response element assessed as decrease in luciferase activity at 1.95 to 125 uM incubated for 18 hrs by luciferase reporter gene assay; settings: PC-12, filed as modulator, dose 1.95-125 µM; outline: as §1
[11] = tested on: SKNBE2; experiment: Modulation of Gal4-fused VP16 expressed in SKNBE(2) cells co-transfected with UAS repoter gene assessed as decrease in luciferase activity at 125 uM incubated for 18 hrs by luciferase reporter gene assay; settings: Human alphaherpesvirus 2, filed as modulator; outline: as §3
[12] = biological target: Nuclear receptor subfamily 4 group A member 2 (Homo sapiens) (UniProt P43354); experiment: Modulation of full length human Nurr1 expressed in PC12 cells co-transfected with RXRalpha and luciferase reporter plasmid harboring NurRE response element assessed as decrease in luciferase activity at 1.95 to 125 uM incubated for 18 hrs by luciferase reporter gene assay; settings: PC-12, filed as modulator, dose 1.95-125 µM
Outline: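 PC12 cells were grown at 37°C and 5% CO2 in […] medium with 15% horse serum and 2.5% FBS. They were transfected with full-length Nurr1 (1 μg) plus full-length RXRα (1 μg) and 3xNBRE- or 3xNurRE-luciferase reporter (6 μg) for 18 h, then replated at 10,000 cells/well for 4 h. Ligand or vehicle (water, ethanol or DMSO) was added in quadruplicate for 18 h. Luminescence was read as fold change over vehicle. Results are mean ± s.e.m., n=4, from 2 independent experiments, analysed by one-way ANOVA against vehicle.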

Nuclear receptor subfamily 4immunitygroup A member 1 (Homo sapiens), sequence (P22736 whole entry): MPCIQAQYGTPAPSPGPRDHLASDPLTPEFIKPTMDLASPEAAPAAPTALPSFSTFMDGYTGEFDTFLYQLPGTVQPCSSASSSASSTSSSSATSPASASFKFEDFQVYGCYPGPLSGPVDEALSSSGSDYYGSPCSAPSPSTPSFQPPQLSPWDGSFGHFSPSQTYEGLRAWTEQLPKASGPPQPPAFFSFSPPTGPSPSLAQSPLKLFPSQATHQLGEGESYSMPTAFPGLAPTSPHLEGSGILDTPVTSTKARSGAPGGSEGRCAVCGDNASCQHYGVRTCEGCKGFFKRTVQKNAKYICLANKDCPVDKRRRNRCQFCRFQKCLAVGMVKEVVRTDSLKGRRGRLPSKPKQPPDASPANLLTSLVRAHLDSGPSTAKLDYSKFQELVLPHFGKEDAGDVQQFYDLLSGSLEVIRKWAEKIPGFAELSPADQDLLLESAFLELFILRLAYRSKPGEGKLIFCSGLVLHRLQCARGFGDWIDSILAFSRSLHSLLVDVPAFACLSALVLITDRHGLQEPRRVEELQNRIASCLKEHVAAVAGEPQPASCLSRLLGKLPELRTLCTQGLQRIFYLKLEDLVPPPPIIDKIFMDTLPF
Nuclear receptor subfamily 4 group A member 3 (Homo sapiens), sequence (Q92570 whole entry): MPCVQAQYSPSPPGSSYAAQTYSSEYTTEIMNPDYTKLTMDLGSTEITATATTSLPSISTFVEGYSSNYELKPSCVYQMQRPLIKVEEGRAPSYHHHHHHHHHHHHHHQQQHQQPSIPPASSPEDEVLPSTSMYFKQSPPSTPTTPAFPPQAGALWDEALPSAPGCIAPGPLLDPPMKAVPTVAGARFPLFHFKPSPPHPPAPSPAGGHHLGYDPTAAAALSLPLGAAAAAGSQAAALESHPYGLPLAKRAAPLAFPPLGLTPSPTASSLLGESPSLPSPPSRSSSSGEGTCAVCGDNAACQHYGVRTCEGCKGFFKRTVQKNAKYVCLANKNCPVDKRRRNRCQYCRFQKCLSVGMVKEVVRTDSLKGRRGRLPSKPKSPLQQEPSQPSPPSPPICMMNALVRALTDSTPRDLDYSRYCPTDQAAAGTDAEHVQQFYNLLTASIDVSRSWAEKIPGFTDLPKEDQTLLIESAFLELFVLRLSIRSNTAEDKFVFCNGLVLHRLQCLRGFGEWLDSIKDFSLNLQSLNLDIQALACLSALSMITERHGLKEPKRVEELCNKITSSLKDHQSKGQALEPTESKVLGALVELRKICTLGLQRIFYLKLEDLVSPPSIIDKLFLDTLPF
Nuclear receptor subfamily 4 group A member 2 (Homo sapiens), sequence (P43354 whole entry, the tested form may be a part): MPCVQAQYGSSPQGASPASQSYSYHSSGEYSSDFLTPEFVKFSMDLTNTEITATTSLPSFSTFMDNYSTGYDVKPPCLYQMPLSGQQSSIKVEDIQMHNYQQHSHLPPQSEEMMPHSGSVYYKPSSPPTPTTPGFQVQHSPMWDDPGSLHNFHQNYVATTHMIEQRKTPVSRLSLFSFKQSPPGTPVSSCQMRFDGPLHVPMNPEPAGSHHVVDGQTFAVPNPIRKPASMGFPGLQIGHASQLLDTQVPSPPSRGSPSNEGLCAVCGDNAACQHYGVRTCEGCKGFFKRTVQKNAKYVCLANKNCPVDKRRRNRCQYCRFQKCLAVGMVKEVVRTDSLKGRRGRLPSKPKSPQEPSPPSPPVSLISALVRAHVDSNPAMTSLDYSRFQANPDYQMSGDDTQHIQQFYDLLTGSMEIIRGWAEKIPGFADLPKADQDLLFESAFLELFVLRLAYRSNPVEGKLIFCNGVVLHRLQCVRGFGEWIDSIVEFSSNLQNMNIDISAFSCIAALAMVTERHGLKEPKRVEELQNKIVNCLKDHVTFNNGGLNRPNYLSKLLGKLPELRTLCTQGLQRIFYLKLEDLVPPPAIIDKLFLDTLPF

| Activity [1] | Activity [2] | Activity [3] | Activity [4] | Activity [5] | Activity [8] | Activity [9] | Activity [10] | Activity [12] | SMILES | Activity [6] | Activity [7] | Activity [11] |
| --- | --- | --- | --- | --- | --- | --- | --- | --- | --- | --- | --- | --- |
| Active | Active | Active | Active | Dose-Dependent Effect | Dose-Dependent Effect | Active | Active | Active | CCN(CC)Cc1cc(Nc2ccnc3cc(Cl)ccc23)ccc1O [AMODIAQUINE] | Active | Non-Toxic | Active |
| Active | Active | Active | Active | Dose-Dependent Effect | Dose-Dependent Effect | Active | Active | Active | CCN(CC)CCCC(C)Nc1ccnc2cc(Cl)ccc12 (stereo unspecified) [CHLOROQUINE] | Active | Non-Toxic | Active |
|  |  |  |  | Dose-Dependent Effect | Dose-Dependent Effect |  |  |  | CCCCCCCC(=O)c1c(O)cc(O)cc1CC(=O)OCC [CYTOSPORONE B] |  |  |  |

From ChEMBL document CHEMBL5030505, “Assessment of NR4A Ligands That Directly Bind and Modulate the Orphan Nuclear Receptor Nurr1” (J Med Chem, 2020)
